Test results from ChEMBL document CHEMBL3870302, “Computer-aided identification, synthesis and evaluation of substituted thienopyrimidines as novel inhibitors of HCV replication” (Eur J Med Chem, 2016).

Key:
Hepatitis C virus = test: Antiviral activity against Hepatitis C virus genotype 1b infected in human HuH5.2 cells after 72 hrs by luciferase reporter gene assay; assay type: functional, cell-based, Hepacivirus hominis
Procedure, shortened: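 Huh 5-2 cells with genotype 1b I389luc-ubi-neo/NS3-3'/5.1 subgenomic replicon, seeded 6 500 cells/well in DMEM/10% FCS without Geneticin, overnight 37 °C. Compound (DMSO stock diluted in medium) in 1:5 four-step or 1:2 eight-step series, 72 h. Cells PBS-washed, lysed 5 min, luciferase luminescence read, converted to % untreated control; EC50 from dose-response curve, mean of ≥2 independent experiments.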

[1] = Inhibition of Hepatitis C virus genotype 1b (con1) full length C-terminal His-tagged NS3 helicase expressed in Escherichia coli Rosette(DE3) assessed as inhibition of 5'-Cy5/3'-IAbRQ-labeled DNA unwinding activity by molecular beacon assay; design: species or system Hepatitis C virus (isolate Con1)
Procedure, shortened: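 Molecular beacon unwinding assay: 25 mM MOPS pH 6.5, 1.25 mM MgCl2, 5% DMSO, 5 µg/ml BSA, 0.01% Tween20, 0.05 mM DTT, 5 nM fluorescent DNA substrate, 12.5 nM NS3h, 1 mM ATP.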

[2] = Cytotoxicity against human HuH5.2 cells assessed as reduction in metabolic activity after 72 hrs by MTS assay; assay type: toxicity, cell-based, Huh-5-2; details: for CC50 at 72 h: HuH5.2 cells
Procedure, shortened: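 Run in parallel with the replicon assay: Huh 5-2 replicon cells, 6 500 cells/well, compound series for 72 h at 37 °C, 5% CO2. Medium then replaced with 5% MTS in phenol red-free medium for 1.5 h. Absorbance at 498 nm expressed as % untreated cells; CC50 from dose-response curve as 50% reduction in metabolic activity, mean of ≥2 experiments.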

[3] = Selectivity index, ratio of CC50 for human HuH5.2 cells to EC50 for hepatitis C virus genotype 1b infected in human HuH5.2 cells; assay type: toxicity, cell-based; details: for selectivity ratio: HuH5.2 cells, read-out: Ratio CC50/EC50
Procedure, shortened: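 Ratio of CC50 (MTS metabolic read-out, 72 h) to EC50 (replicon luciferase read-out, 72 h), both measured in parallel on Huh 5-2 genotype 1b replicon cells.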

[4] = Hepatitis C virus, genotype 1b, Huh-5-2, 72 h

Row | EC50 (Hepatitis C virus; [4]) [µM] | IC50 [1] [µM] | EC90 (Hepatitis C virus; [4]) [µM] | EC50 (Hepatitis C virus) [µM] | SMILES | CC50 at 72 h [2] [µM] | selectivity ratio [3] | CC50 ([2]; huh-5-2, 72 h, 72 h) [µM] | Ratio CC50/EC50 [3]
1 | 0.159 | 306 | – | – | Cc1c(Cl)sc2ncnc(NNC(=O)c3ccccc3O)c12 | > 8.96 | > 56.1 | – | –
2 | 0.17 | > 1000 | 0.679 | – | O=C(NNc1ncnc2sc3c(c12)CCCC3)c1nc2ccccc2[nH]1 | 3.14 | 18.5 | – | –
3 | 0.355 | > 1000 | 2.85 | – | C/C(=N\Nc1ncnc2sc3c(c12)CCCC3)c1cnccn1 | 57.1 | 160 | – | –
4 | 1.58 | > 1000 | 4.65 | – | C/C(=N/Nc1ncnc2sc(C)c(C)c12)c1cc(O)ccc1O | > 305 | > 193 | – | –
5 | 16.5 | > 1000 | – | – | O=C(NNc1ncnc2sc3c(c12)CCCC3)c1ccc2ccccc2n1 | 40.4 | 2.4 | – | –
6 | 1.26 | > 1000 | 3.07 | – | Cc1nc(NNC(=O)c2ccccc2O)c2c3c(sc2n1)CCCC3 | 25 | 19.8 | – | –
7 | 1.1 | > 1000 | 3.25 | – | C/C(=N\Nc1ncnc2sc3ccccc3c12)c1nc2ccccc2[nH]1 | 19.1 | 17.4 | – | –
8 | 0.0386 | > 1000 | 0.319 | – | Cc1sc2ncnc(NNC(=O)c3cnccn3)c2c1C | 1.67 | 43.3 | – | –
9 | 0.058 | > 1000 | 0.289 | – | C/C(=N/Nc1ncnc2sc(Cl)c(C)c12)c1cnccn1 | 3.13 | 53.9 | – | –
10 | 1.29 | > 1000 | 3.75 | – | O=C(NNc1ncnc2sc3c(c12)CCCC3)c1cnccn1 | 10.6 | 8.21 | – | –
11 | 1.17 | > 1000 | 2.92 | – | Oc1ccc(O)c(/C=N/Nc2ncnc3sc4c(c23)CCCC4)c1 | 36.8 | 31.5 | – | –
12 | 32.4 | > 1000 | > 33.5 | – | c1ccc2c(Nc3ncnc4sc5c(c34)CCCC5)cccc2c1 | 281 | 8.7 | – | –
13 | 20.8 | 224 | – | – | O=C(NNc1ncnc2sc3c(c12)CCCC3)c1cc2ccccc2[nH]1 | 74.5 | 3.6 | – | –
14 | 1.72 | > 1000 | 4.07 | – | C/C(=N\Nc1ncnc2sc3c(c12)CCC3)c1ccccc1O | 141 | 82.9 | – | –
15 | 0.475 | > 1000 | 0.897 | – | C/C(=N\Nc1ncnc2sc3ccccc3c12)c1cc(O)ccc1O | 21 | 44.2 | – | –
16 | 0.088 | > 1000 | 0.286 | – | Cc1c(Cl)sc2ncnc(NNC(=O)c3ccccn3)c12 | > 9.38 | > 106 | – | –
17 | 0.851 | > 1000 | 2.28 | – | O=C(NNc1ncnc2sccc12)c1cnccn1 | 233 | 274 | – | –
18 | – | > 1000 | – | < 1 | C/C(=N\Nc1ncnc2sc3c(c12)CCCC3)c1cc(O)ccc1O (stereo in doubt; form 1) | – | – | > 141 | > 141
19 | 0.745 | > 1000 | 1.94 | – | O=C(NNc1ncnc2sc3c(c12)CCC3)c1ccccn1 | 6.61 | 8.9 | – | –
20 | 1.47 | > 1000 | 0.819 | – | O=C(NNc1ncnc2sc3c(c12)CCCC3)c1ccccn1 | 7.75 | 5.27 | – | –
21 | 2.42 | > 1000 | 7.06 | – | C/C(=N\Nc1ncnc2sc3c(c12)CCCC3)c1nc2ccccc2[nH]1 | 37.3 | 15.4 | – | –
